Activity calls are given as the source filed them. The rule behind the calls is not given here.
Tests used:
HBL-100 [1] = assay: Growth inhibition of human HBL100 cells by SRB assay; type: functional
Summary of the method: (§1)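 Cells kept in RPMI 1640 with 5% heat-inactivated FCS and 2 mM L-glutamine. Plated at 10 000 (HBL-100, SW1573), 15 000 (HeLa) or 20 000 (WiDr) cells/well. Drug added on day 1, in triplicate, over 1–100 µM with 0.25% DMSO final. Exposure 48 h. Cells TCA-fixed 60 min at 4 °C, then SRB-stained, OD 492 nm, background-corrected. GI50 reported.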

WiDr [2] = assay: Growth inhibition of human WiDr cells by SRB assay; type: functional; summary of the method: as §1
HeLa [3] = assay: Growth inhibition of human HeLa cells by SRB assay; type: functional; summary of the method: as §1
SW1573 [4] = assay: Growth inhibition of human SW1573 cells by SRB assay; type: functional; summary of the method: as §1
SW1573 [5] = assay: Cell cycle arrest in human SW1573 cells assessed as accumulation at G2/M phase after 24 hrs by flow cytometric analysis; type: functional, cell-based
Summary of the method: (§2)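 Cells seeded at 2.5–5 × 10^5 per well and treated after 24 h at two concentrations per agent for a further 24 h. Harvested, then fixed in ice-cold 70% EtOH overnight. Treated with DNase-free RNase at 37 °C for 30 min and stained with PI. DNA content read by flow cytometry on 20 000 cells/sample. G0/G1, S and G2/M fractions gated.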

WiDr [6] = assay: Cell cycle arrest in human WiDr cells assessed as accumulation at G2/M phase after 24 hrs by flow cytometric analysis; type: functional, cell-based; summary of the method: as §2
HeLa [7] = assay: Induction of DNA damage in human HeLa cells assessed as increase in chk2 phosphorylation at 3 uM after 24 hrs by immunoblot analysis; type: functional, cell-based
Summary of the method: (§3)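 HeLa cells exposed to 3 µM for several time intervals. Lysed in Tris pH 8.0/NP-40 buffer with protease and phosphatase inhibitors, and debris pelleted. Proteins resolved by SDS-PAGE and blotted to PVDF. Probed for PARP-1, procaspase 3, cyclin A, cyclin E, MRE11, p-Chk2 and γ-H2AX, with α-tubulin as loading control. HRP secondaries with luminol/p-iodophenol detection.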

HeLa [8] = assay: Increase in cyclin A expression in human HeLa cells at 3 uM after 24 hrs by immunoblot analysis; type: functional, cell-based; summary of the method: as §3
HBL-100 [9] = assay: Cell cycle arrest in human HBL100 cells assessed as accumulation at G2/M phase after 24 hrs by flow cytometric analysis; type: functional, cell-based; summary of the method: as §2
HeLa [10] = assay: Decrease in cyclin E expression in human HeLa cells at 3 uM after 24 hrs by immunoblot analysis; type: functional, cell-based; summary of the method: as §3
HeLa [11] = assay: Induction of apoptosis in human HeLa cells assessed as PARP cleavage at 3 uM after 24 hrs by immunoblot analysis; type: functional, cell-based; summary of the method: as §3
HeLa [12] = assay: Cell cycle arrest in human HeLa cells assessed as accumulation at G2/M phase after 24 hrs by flow cytometric analysis; type: functional, cell-based; summary of the method: as §2
HeLa [13] = assay: Increase in MRE11A expression in human HeLa cells at 3 uM after 24 hrs by immunoblot analysis; type: functional, cell-based; summary of the method: as §3
HeLa [14] = assay: Induction of DNA damage in human HeLa cells assessed as increase in gamma-H2AX phosphorylation at 3 uM after 24 hrs by immunoblot analysis; type: functional, cell-based; summary of the method: as §3
SW1573 [15] = assay: Cell cycle arrest in human SW1573 cells assessed as accumulation at S phase after 24 hrs by flow cytometric analysis; type: functional, cell-based; summary of the method: as §2
WiDr [16] = assay: Cell cycle arrest in human WiDr cells assessed as accumulation at S phase after 24 hrs by flow cytometric analysis; type: functional, cell-based; summary of the method: as §2
HeLa [17] = assay: Induction of intracellular reactive oxygen species production in human HeLa cells at 3 uM after 3 hrs DCFH-DA staining-based flow cytometric analysis relative to control; type: functional
Summary of the method: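 HeLa cells seeded at 3 × 10^5 per well and treated 24 h later at 3 µM for 3 h. Co-incubated with 5 µM DCFH-DA for 1 h at 37 °C. DCF fluorescence read by flow cytometry on 10 000 cells/sample and compared with untreated cells. H2O2 (500 µM) served as positive control.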

HBL-100 [18] = assay: Cell cycle arrest in human HBL100 cells assessed as accumulation at S phase after 24 hrs by flow cytometric analysis; type: functional, cell-based; summary of the method: as §2
HeLa [19] = assay: Induction of apoptosis in human HeLa cells assessed as caspase 3 cleavage at 3 uM after 24 hrs by immunoblot analysis; type: functional, cell-based; summary of the method: as §3
[20] = Cytotoxicity against mouse erythrocytes assessed as lytic effect; type: cell-based; details: erythrocyte
[21] = target: DNA topoisomerase 2-alpha (Homo sapiens) (UniProt P11388); assay: Inhibition of human topoisomerase 2alpha-mediated kDNA decatenation
HeLa [22] = assay: Cell cycle arrest in human HeLa cells assessed as accumulation at S phase after 24 hrs by flow cytometric analysis; type: functional, cell-based; summary of the method: as §2

Chain of DNA topoisomerase 2-alpha (Homo sapiens) (P11388 whole entry): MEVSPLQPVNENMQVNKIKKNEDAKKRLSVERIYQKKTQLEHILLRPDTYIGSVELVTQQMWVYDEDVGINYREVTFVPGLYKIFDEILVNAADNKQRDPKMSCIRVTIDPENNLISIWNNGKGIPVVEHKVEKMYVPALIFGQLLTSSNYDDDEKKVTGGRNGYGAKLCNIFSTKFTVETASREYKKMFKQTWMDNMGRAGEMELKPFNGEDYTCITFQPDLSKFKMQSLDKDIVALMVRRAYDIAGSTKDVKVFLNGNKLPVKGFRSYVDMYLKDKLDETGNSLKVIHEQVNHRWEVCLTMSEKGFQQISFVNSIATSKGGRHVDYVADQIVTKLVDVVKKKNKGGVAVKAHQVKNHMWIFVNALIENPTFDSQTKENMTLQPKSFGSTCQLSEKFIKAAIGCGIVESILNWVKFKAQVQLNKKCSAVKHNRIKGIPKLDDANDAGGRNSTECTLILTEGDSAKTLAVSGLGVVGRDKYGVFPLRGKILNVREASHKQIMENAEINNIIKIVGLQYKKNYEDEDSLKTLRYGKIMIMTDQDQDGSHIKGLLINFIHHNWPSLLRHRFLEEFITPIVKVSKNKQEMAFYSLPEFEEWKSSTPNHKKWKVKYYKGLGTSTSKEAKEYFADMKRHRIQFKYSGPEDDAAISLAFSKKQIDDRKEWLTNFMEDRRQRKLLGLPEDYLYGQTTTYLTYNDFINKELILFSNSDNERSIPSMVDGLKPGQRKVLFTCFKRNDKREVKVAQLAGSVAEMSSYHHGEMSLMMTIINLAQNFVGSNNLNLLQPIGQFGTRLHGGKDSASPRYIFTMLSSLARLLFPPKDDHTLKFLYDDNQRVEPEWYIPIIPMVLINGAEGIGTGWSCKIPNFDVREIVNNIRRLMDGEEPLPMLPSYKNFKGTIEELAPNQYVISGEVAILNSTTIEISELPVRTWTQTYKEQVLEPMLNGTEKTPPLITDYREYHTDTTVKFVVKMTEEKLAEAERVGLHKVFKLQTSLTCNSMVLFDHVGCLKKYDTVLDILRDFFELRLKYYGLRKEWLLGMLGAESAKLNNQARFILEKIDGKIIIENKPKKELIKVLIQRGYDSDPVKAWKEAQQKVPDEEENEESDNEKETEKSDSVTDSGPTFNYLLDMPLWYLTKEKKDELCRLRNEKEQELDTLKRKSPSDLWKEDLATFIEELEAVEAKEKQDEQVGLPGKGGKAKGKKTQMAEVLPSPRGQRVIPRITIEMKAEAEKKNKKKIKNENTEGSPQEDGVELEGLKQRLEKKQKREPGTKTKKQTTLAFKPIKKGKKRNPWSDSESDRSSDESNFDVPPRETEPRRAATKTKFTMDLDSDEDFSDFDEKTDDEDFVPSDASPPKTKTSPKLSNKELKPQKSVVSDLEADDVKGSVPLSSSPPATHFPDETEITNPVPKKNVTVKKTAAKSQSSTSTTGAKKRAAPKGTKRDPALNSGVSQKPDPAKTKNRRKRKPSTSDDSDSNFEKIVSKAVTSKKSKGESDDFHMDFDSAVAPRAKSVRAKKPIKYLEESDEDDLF

CC1(C)CCC2=C(O1)c1cccc(OC(=O)C(C)(C)C)c1C(=O)C2=O
GI50 (HBL-100 [1]): 180 nM
GI50 (WiDr [2]): 2100 nM
GI50 (HeLa [3]): 1600 nM
GI50 (SW1573 [4]): 230 nM

CC1(C)CCC2=C(O1)c1ccc(O)cc1C(=O)C2=O
GI50 (HBL-100 [1]): 2300 nM
GI50 (WiDr [2]): 21000 nM
GI50 (HeLa [3]): 2500 nM
GI50 (SW1573 [4]): 2300 nM

COc1ccc2c(c1)C(=O)C(O)=C(CC=C(C)C)C2=O
GI50 (HBL-100 [1]): 19000 nM
GI50 (WiDr [2]): 68000 nM
GI50 (HeLa [3]): 18000 nM
GI50 (SW1573 [4]): 17000 nM

COc1cccc2c1C1=C(CCC(C)(C)O1)C(=O)C2=O
GI50 (HBL-100 [1]): 690 nM
GI50 (WiDr [2]): 2100 nM
GI50 (HeLa [3]): 1800 nM
GI50 (SW1573 [4]): 460 nM

COc1cccc2c1C(=O)C1=C(OC(C)(C)CC1)C2=O
GI50 (HBL-100 [1]): 28000 nM
GI50 (WiDr [2]): > 100000 nM
GI50 (HeLa [3]): > 100000 nM
GI50 (SW1573 [4]): > 100000 nM

COc1cccc2c1C(=O)C(=O)C1=C2OC(C)(C)CC1
GI50 (HBL-100 [1]): 2700 nM
GI50 (WiDr [2]): 86000 nM
GI50 (HeLa [3]): 5100 nM
GI50 (SW1573 [4]): 1400 nM

CC1(C)CCC2=C(O1)c1cccc(O)c1C(=O)C2=O
GI50 (HBL-100 [1]): 36 nM
Activity (SW1573 [5]): Dose-dependent effect
Activity (WiDr [6]): Dose-dependent effect
Activity (HeLa [7]): Active
Activity (HeLa [8]): Active
Activity (HBL-100 [9]): Dose-dependent effect
Activity (HeLa [10]): Active
Activity (HeLa [11]): inactive
Activity (HeLa [12]): Dose-dependent effect
GI50 (WiDr [2]): 2000 nM
Activity (HeLa [13]): Active
GI50 (HeLa [3]): 210 nM
Activity (HeLa [14]): Active
GI50 (SW1573 [4]): 29 nM
Activity (SW1573 [15]): Dose-dependent effect
Activity (WiDr [16]): Dose-dependent effect
fold change (FC) (HeLa [17]): 6
Activity (HBL-100 [18]): Dose-dependent effect
Activity (HeLa [19]): inactive
Activity [20]: Non-toxic
inhibition [21]: inactive
Activity (HeLa [22]): Dose-dependent effect

CC1(C)CCC2=C(O1)c1c(O)cccc1C(=O)C2=O
GI50 (HBL-100 [1]): 620 nM
Activity (SW1573 [5]): Dose-dependent effect
Activity (WiDr [6]): Dose-dependent effect
Activity (HBL-100 [9]): Dose-dependent effect
Activity (HeLa [12]): Dose-dependent effect
GI50 (WiDr [2]): 1900 nM
GI50 (HeLa [3]): 1100 nM
GI50 (SW1573 [4]): 360 nM
Activity (SW1573 [15]): Dose-dependent effect
Activity (WiDr [16]): Dose-dependent effect
Activity (HBL-100 [18]): Dose-dependent effect
inhibition [21]: inactive
Activity (HeLa [22]): Dose-dependent effect

CC1(C)CCC2=C(O1)C(=O)c1c(O)cccc1C2=O
GI50 (HBL-100 [1]): 3400 nM
GI50 (WiDr [2]): 14000 nM
GI50 (HeLa [3]): 1800 nM
GI50 (SW1573 [4]): 19000 nM

CC1(C)CCC2=C(O1)c1ccccc1C(=O)C2=O [LAPACHONE]
GI50 (HBL-100 [1]): 380 nM
Activity (SW1573 [5]): Dose-dependent effect
Activity (WiDr [6]): Dose-dependent effect
Activity (HBL-100 [9]): Dose-dependent effect
Activity (HeLa [12]): Dose-dependent effect
GI50 (HeLa [3]): 1000 nM
GI50 (SW1573 [4]): 840 nM
Activity (SW1573 [15]): Dose-dependent effect
Activity (WiDr [16]): Dose-dependent effect
Activity (HBL-100 [18]): Dose-dependent effect
inhibition [21]: inactive
Activity (HeLa [22]): Dose-dependent effect

COc1cccc2c1C(=O)C(CC=C(C)C)=C(O)C2=O
GI50 (HBL-100 [1]): 22000 nM
GI50 (WiDr [2]): > 100000 nM
GI50 (HeLa [3]): 30000 nM
GI50 (SW1573 [4]): 26000 nM

COc1ccc2c(c1)C(=O)C(=O)C1=C2OC(C)(C)CC1
GI50 (HBL-100 [1]): 410 nM
GI50 (WiDr [2]): 27000 nM
GI50 (HeLa [3]): 1700 nM
GI50 (SW1573 [4]): 450 nM

COc1ccc2c(c1)C(=O)C1=C(CCC(C)(C)O1)C2=O
GI50 (HBL-100 [1]): 28000 nM
GI50 (WiDr [2]): 82000 nM
GI50 (HeLa [3]): 40000 nM
GI50 (SW1573 [4]): 27000 nM

— ChEMBL document CHEMBL2034819, “β-Lapachone analogs with enhanced antiproliferative activity” (Eur J Med Chem, 2012)
